From ChEMBL document CHEMBL3612064, “Oxidative Reactivities of 2-Furylquinolines: Ubiquitous Scaffolds in Common High-Throughput Screening Libraries” (J Med Chem, 2015) come the findings set out here.

Where “and” joins values, the source holds several entries; their conditions need not be identical. Identical values can stand only once. Calls of active or inactive are those of the source. The calls are words filed in the database; no cut-off is given here.

Series [1] can be described thus: Drug metabolism in DMSO solution assessed as compound formation incubated for 38 days exposed to laboratory air by LC/MS method. Format: physicochemical. The settings on record: 912 h.
A short description of series [2]: Stability in DMSO solution assessed as parent compound remaining at 10 mM incubated for 38 days exposed to laboratory air by HPLC method.
Series [3] has as its target T1, DNA dC->dU-editing enzyme APOBEC-3G (Homo sapiens, UniProt Q9HC16). The series can be described thus: Inhibition of APOBEC3G (unknown origin) assessed as remaining enzyme activity at 200 uM using ssDNA oligomer 5'-6-FAM-AAA-TAT-TCC-CTA-ATA-GAT-AAT-GTG-A-TAMRA-3' by fluorescence-based deamination assay. A digest of the protocol: (§1)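 Recombinant A3G was expressed and purified. A freshly prepared DMSO stock (day 0) was tested in dose response up to 200 μM. The read-out was the fluorescence-based ssDNA C-to-U deamination assay with a 5'-6-FAM/3'-TAMRA oligo, detected after uracil DNA glycosylase processing. Performed in triplicate, mean ± SD.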

Series [4] is described as follows: Drug metabolism assessed as compound formation using compound-1 by LC-MS method. The format is physicochemical. An outline of the steps: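 10 mM DMSO stocks were gently shaken at 25 °C open to air and analysed on day 38 by LC-MS. The LC-MS used a C18 column (0.5 × 150 mm, 5 μm) at 15 μL/min with trifluoroacetic and formic acid modifiers, and an ion-trap MS in positive-ion mode. Decomposition products were scored as detected or not detected.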

Series [5] can be described thus: Drug metabolism assessed as oxidative compound decompostion after irradiation with visible light under oxygen-saturated environment in presence of rose bengal photosensitizer using compound-1 by LC/MS method. Format: physicochemical.
The nature of series [6]: Drug metabolism assessed as oxidative compound decompostion after irradiation with visible light under oxygen-saturated environment using [18]O2 in presence of rose bengal photosensitizer using by LC/MS method. Format: physicochemical.
The target of series [7] is DNA dC->dU-editing enzyme APOBEC-3A (Homo sapiens, UniProt P31941). Briefly: Inhibition of APOBEC3A (unknown origin) by fluorescence-based ssDNA C-to-U deaminase assay. A digest of the protocol:
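Recombinant purified A3A was tested in dose-response up to 200 μM, with compound from DMSO stock. C-to-U deamination was read by fluorescence from the 6-FAM/TAMRA-labelled probe in a coupled uracil DNA glycosylase step, and IC50 was taken from the dose-response curve.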

The target of series [8] is T1, DNA dC->dU-editing enzyme APOBEC-3G. Briefly: Inhibition of APOBEC3G (unknown origin) fluorescence-based ssDNA C-to-U deaminase assay.
A short description of series [9]: Toxicity against HEK293T cells assessed as cell viability at 50 uM incubated for 5 days. The format is cell-based, HEK-293T. Conditions: human, read-out: Activity.
For series [10], the target named is T1, DNA dC->dU-editing enzyme APOBEC-3G. The series can be described thus: Inhibition of APOBEC3G (unknown origin) up to 200 uM using ssDNA oligomer 5'-6-FAM-AAA-TAT-TCC-CTA-ATA-GAT-AAT-GTG-A-TAMRA-3' by fluorescence-based deamination assay. A digest of the protocol:
as §1

Series [11] shares this target. The series can be described thus: Inhibition of APOBEC3G (unknown origin) up to 200 uM incubated for 3 to 72 days using ssDNA oligomer 5'-6-FAM-AAA-TAT-TCC-CTA-ATA-GAT-AAT-GTG-A-TAMRA-3' by fluorescence-based deamination assay. The settings on record: TDE = time-dependent effect. A digest of the protocol: (§2)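 A DMSO stock of the compound was aged in a closed microcentrifuge tube at 20-22 °C on the bench. The same stock was re-tested against recombinant A3G in dose response up to 200 μM at days 3, 21, 38 and 72. The assay was the fluorescence-based C-to-U deamination assay on a 6-FAM/TAMRA ssDNA oligo, with uracil DNA glycosylase in the read-out. Triplicates, mean ± SD.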

For series [12] the target is unchanged. Briefly: Inhibition of APOBEC3G (unknown origin) assessed as remaining enzyme activity at 200 uM incubated for 3 days using ssDNA oligomer 5'-6-FAM-AAA-TAT-TCC-CTA-ATA-GAT-AAT-GTG-A-TAMRA-3' by fluorescence-based deamination assay. A digest of the protocol:
as §2

The target is the same in series [13]. The series can be described thus: Inhibition of APOBEC3G (unknown origin) assessed as remaining enzyme activity at 200 uM incubated for 21 days using ssDNA oligomer 5'-6-FAM-AAA-TAT-TCC-CTA-ATA-GAT-AAT-GTG-A-TAMRA-3' by fluorescence-based deamination assay. A digest of the protocol:
as §2

Series [14] has the same target. Briefly: Inhibition of APOBEC3G (unknown origin) assessed as remaining enzyme activity at 200 uM incubated for 38 days using ssDNA oligomer 5'-6-FAM-AAA-TAT-TCC-CTA-ATA-GAT-AAT-GTG-A-TAMRA-3' by fluorescence-based deamination assay. A digest of the protocol: as §2
Series [15] has the same target. The series can be described thus: Inhibition of APOBEC3G (unknown origin) assessed as remaining enzyme activity at 200 uM incubated for […] using ssDNA oligomer 5'-6-FAM-AAA-TAT-TCC-CTA-ATA-GAT-AAT-GTG-A-TAMRA-3' by fluorescence-based deamination assay.
Series [16] shares this target. Briefly: Inhibition of APOBEC3G (unknown origin) assessed as reduction enzyme efficiency at 200 uM using ssDNA oligomer 5'-6-FAM-AAA-TAT-TCC-CTA-ATA-GAT-AAT-GTG-A-TAMRA-3' by fluorescence-based deamination assay. An outline of the steps:
as §1

Series [17] in a line: Drug metabolism assessed as formation of oxidative decomposition products by LC-MS method. The format is physicochemical.
The nature of series [18]: Drug level assessed as compound formation using compound-1 in DMSO incubated for 16 months by 1H and 13C NMR method. The format is physicochemical. The settings on record: 11688 h.
The nature of series [19]: Drug level assessed as compound formation using compound-1 in DMSO incubated for 16 months by IR method. The settings on record: 11688 h. The format is physicochemical.
Series [20] is described as follows: Drug level assessed as compound formation using compound-1 in DMSO incubated for 16 months by LC-MS method. The format is physicochemical. The settings on record: 11688 h.
Series [21] deals with T1, DNA dC->dU-editing enzyme APOBEC-3G. The series can be described thus: Inhibition of APOBEC3G (unknown origin) using ssDNA oligomer 5'-6-FAM-AAA-TAT-TCC-CTA-ATA-GAT-AAT-GTG-A-TAMRA-3' by fluorescence-based deamination assay. A digest of the protocol:
as §1

T1 sequence (Q9HC16 whole entry): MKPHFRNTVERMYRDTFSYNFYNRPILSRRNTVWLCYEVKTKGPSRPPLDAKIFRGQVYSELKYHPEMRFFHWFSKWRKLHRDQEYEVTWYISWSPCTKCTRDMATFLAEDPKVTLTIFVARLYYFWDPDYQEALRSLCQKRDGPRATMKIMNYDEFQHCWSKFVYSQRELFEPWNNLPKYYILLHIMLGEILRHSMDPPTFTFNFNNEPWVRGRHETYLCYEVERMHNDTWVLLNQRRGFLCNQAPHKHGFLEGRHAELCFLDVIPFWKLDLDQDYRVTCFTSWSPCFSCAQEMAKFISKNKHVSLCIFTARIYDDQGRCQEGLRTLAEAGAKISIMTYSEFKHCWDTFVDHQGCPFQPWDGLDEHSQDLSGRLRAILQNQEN
DNA dC->dU-editing enzyme APOBEC-3A, sequence (P31941 whole entry): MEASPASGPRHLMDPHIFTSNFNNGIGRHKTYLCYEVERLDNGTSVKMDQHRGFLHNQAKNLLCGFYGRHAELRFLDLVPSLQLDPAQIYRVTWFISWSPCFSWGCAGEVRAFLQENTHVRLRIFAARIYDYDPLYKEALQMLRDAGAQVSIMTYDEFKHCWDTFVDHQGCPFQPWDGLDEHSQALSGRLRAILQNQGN

Consider `O=CCC(=O)c1cc(C(=O)Nc2nnc(-c3ccncc3)s2)c2ccccc2n1`, for which the Drug metabolism entry in [1] is listed as “metabolite_detected”. `Cc1ccc(-c2cc(C(=O)N3CCN(S(C)(=O)=O)CC3)c3ccccc3n2)o1`: the share remaining at 912 h, 10000 µM in [2] turned out to be 26%. Usually inhibition stands for the drop in the measured response relative to a control, in per cent. On to `CC1(O)C=CC(OO)(c2cc(C(=O)Nc3nnc(-c4ccncc4)s3)c3ccccc3n2)O1` (configuration not stated), for which the inhibition result in [3] was “inactive”. Further, the Drug metabolism result in series [4] and in series [5] was “metabolite_detected” each time. With `Cc1ccc(-c2cc(C(=O)NCc3ccc4c(c3)OCO4)c3ccccc3n2)o1`, in series [2], the fraction remaining at 912 h, 10000 µM worked out at 56%.

On to `O=C(O)c1cc(-c2ccco2)cc2ccccc12`, for which the share remaining at 912 h, 10000 µM in [2] turned out to be 89%.

Regarding `Cc1ccc(-c2cc(C(=O)NC(C)C3CCCO3)c3ccccc3n2)o1` (configuration not stated), the fraction remaining at 912 h, 10000 µM in series [2] came out at 55%.

On to `CC1(OO)C=CC(O)(c2cc(C(=O)Nc3nnc(-c4ccncc4)s3)c3ccccc3n2)O1` (configuration not stated), for which the inhibition entry in series [3] was “inactive”. The Drug metabolism entry in series [4] and in [5] was “metabolite_detected” in each case. On to `O=C(O)/C=C\C(=O)c1cc(C(=O)Nc2nnc(-c3ccncc3)s2)c2ccccc2n1`, for which the Drug metabolism entry in [1] is given as “metabolite_detected”. With `O=C(Nc1nnc(-c2ccncc2)s1)c1cc(-c2ccco2)nc2ccccc12`, in [2], the share remaining at 912 h, 10000 µM came to 101%. `Cc1ccc(-c2cc(C(=O)Nc3nnc(-c4ccncc4)s3)c3ccccc3c2)o1`: the amount remaining at 912 h, 10000 µM in series [2] stood at 25%. Broadly, the IC50 is the concentration that gives 50% inhibition. As for `Cc1ccc(-c2cc(C(=O)Nc3nnc(-c4ccncc4)s3)c3ccccc3n2)o1`, the Drug metabolism entry in series [6] is on record as “metabolite_detected”. The IC50 is 2.8 µM and 9.8 µM in series [7]; 10.8 µM and 50.3 µM in [8]. Moreover, the viability at 120 h, 50 µM in [9] is above 85%. Besides, the inhibition entry in series [10] is “inactive”. Further, the inhibition entry in [11] was “tde”. Also, the Activity in series [12] was found to be 82%; in series [13] it was 55%; in series [14] it was 29%; in [15], 29%. Besides, the share remaining at 912 h, 10000 µM in series [2] was 6%. With `Cc1ccc(-c2cc(C(=O)O)ccn2)o1`, the fraction remaining at 912 h, 10000 µM in series [2] is 85%. As for `COC(=O)c1cc(NC(=O)c2cc(-c3ccc(C)o3)nc3ccccc23)cc(C(=O)OC)c1`, the share remaining at 912 h, 10000 µM in [2] is 19%. In the case of `O=C(Nc1nnc(-c2ccncc2)s1)c1cc(=O)[nH]c2ccccc12`, the Activity in series [3] came out at 83%. For the same compound, the inhibition in series [16] was found to be 50%. Moreover, the Drug metabolism result in [17], in series [5], in series [1], in series [18], in series [19] and in [20] was “metabolite_detected” each time. `COc1ccc(CCNC(=O)c2cc(-c3ccc(C)o3)nc3ccccc23)cc1`: the amount remaining at 912 h, 10000 µM in [2] came out at 84%. On the same count and under the same terms, to `O=C(Nc1nnc(-c2ccncc2)s1)c1ccnc(-c2ccco2)c1` belongs 90%. For the compound `Nc1nnc(-c2ccncc2)s1`, the inhibition result in [3] was “inactive”. For `Cc1ccc(-c2cc(C(=O)O)c3ccccc3c2)o1`, the amount remaining at 912 h, 10000 µM in [2] is 82%. Take `Cc1ccc(-c2cc(C(=O)Nc3nnc(-c4ccncc4)s3)ccn2)o1`: in [2], the share remaining at 912 h, 10000 µM stood at 34%.

For the compound `O=C(NNC(=O)c1cc(-c2ccco2)nc2ccccc12)NC1CCCCC1`, the share remaining at 912 h, 10000 µM in series [2] worked out at 64%.

On to `O=C(Nc1nnc(-c2ccncc2)s1)c1cc(-c2ccco2)cc2ccccc12`, for which the amount remaining at 912 h, 10000 µM in series [2] worked out at 0%. On to `O=C(O)c1cc(-c2ccco2)nc2ccccc12`, for which the fraction remaining at 912 h, 10000 µM in [2] worked out at 69%. Regarding `O=C(O)c1cc(C(=O)Nc2nnc(-c3ccncc3)s2)c2ccccc2n1`, the Activity in series [3] was 43%. Moreover, the Drug metabolism result in [4], in series [5] and in [1] was “metabolite_detected” throughout. Take `Cc1ccc(-c2cc(C(=O)NC3CCCCC3)c3ccccc3n2)o1`: the fraction remaining at 912 h, 10000 µM in series [2] was 54%. Regarding `Cc1ccc(-c2ccc3ccccc3n2)o1`, the fraction remaining at 912 h, 10000 µM in series [2] turned out to be 102%. In the case of `O=C(O)c1ccnc(-c2ccco2)c1`, in [2], the amount remaining at 912 h, 10000 µM came out at 92%. For `Cc1ccc(-c2cc(C(=O)O)c3ccccc3n2)o1`, the amount remaining at 912 h, 10000 µM in [2] stood at 83%.

As to `CC(=O)/C=C\C(=O)c1cc(C(=O)Nc2nnc(-c3ccncc3)s2)c2ccccc2n1`, the Drug metabolism result in [4], in [5] and in [1] was “metabolite_detected” each time. In series [21], this compound returned an IC50 of 20 µM. Regarding `c1coc(-c2ccc3ccccc3n2)c1`, the share remaining at 912 h, 10000 µM in series [2] amounted to 117%.

As for `Cc1cccc(NC(=O)c2cc(-c3ccc(C)o3)nc3ccccc23)n1`, the share remaining at 912 h, 10000 µM in series [2] was 73%.
